Here are results for ten molecules from ChEMBL document CHEMBL1138849, “5-substituted tetrazoles as bioisosteres of carboxylic acids. Bioisosterism and mechanistic studies on glutathione reductase inhibitors as antimalarials” (J Med Chem, 2004).

Calls of active or inactive are those of the source. The rule behind the calls is not given here.

One test deals with MRC5. Briefly: Cytotoxicity against human diploid embryonic lung cell line hMRC-5 was observed at conc. upto 32 uM; (No cytotoxicity). It counts as functional, cell-based.
In test [1] the target is Glutathione reductase (Plasmodium falciparum 3D7) (UniProt O15770). The test can be described thus: Catalysis constant against Plasmodium falciparum glutathione reductase. An outline of the steps: (§1)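 Recombinant human or P. falciparum GR run as a quinone reductase without GSSG. Mix: 100 mM phosphate pH 7.0, 200 mM KCl, 100 μM NADPH, 1% DMSO, enzyme, and naphthoquinone at 10 levels from 10 to 400 μM. NADPH oxidation read at 340 nm (ε 6.22 mM⁻¹ cm⁻¹). Steady-state rates fitted to Michaelis–Menten by nonlinear regression to give Km and Vmax; kcat and kcat/Km calculated.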
Sequence of Glutathione reductase (Plasmodium falciparum 3D7) (O15770 whole entry): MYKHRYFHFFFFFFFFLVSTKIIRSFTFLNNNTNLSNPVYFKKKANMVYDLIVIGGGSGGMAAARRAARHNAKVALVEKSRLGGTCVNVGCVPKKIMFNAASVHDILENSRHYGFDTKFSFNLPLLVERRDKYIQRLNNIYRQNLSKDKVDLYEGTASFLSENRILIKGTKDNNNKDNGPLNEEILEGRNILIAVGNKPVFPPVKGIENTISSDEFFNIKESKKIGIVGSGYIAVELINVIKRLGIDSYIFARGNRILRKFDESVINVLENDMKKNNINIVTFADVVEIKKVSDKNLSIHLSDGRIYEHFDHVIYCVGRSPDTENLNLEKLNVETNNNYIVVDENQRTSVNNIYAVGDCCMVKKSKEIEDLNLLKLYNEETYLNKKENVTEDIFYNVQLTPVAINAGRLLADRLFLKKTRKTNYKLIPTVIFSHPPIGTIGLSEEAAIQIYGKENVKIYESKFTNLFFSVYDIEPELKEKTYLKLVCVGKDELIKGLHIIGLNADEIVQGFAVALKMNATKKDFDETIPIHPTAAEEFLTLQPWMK

The target of test [2] is T1, Glutathione reductase, mitochondrial (Homo sapiens) (UniProt P00390).
T1 sequence (whole entry): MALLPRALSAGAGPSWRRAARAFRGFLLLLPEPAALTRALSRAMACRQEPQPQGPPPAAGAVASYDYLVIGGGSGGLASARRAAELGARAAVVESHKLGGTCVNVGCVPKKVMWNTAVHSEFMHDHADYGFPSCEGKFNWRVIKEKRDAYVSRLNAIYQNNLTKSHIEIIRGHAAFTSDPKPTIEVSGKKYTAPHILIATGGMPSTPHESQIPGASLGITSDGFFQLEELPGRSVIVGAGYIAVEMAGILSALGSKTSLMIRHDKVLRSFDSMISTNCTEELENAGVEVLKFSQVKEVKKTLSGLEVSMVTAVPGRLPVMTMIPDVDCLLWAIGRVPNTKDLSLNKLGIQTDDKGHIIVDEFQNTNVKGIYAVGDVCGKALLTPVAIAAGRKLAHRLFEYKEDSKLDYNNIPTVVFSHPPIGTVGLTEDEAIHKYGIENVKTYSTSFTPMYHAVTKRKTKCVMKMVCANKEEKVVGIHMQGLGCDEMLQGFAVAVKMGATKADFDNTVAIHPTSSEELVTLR
Briefly: Catalysis constant against human glutathione reductase. An outline of the steps:
as §1

For test [3], the target named is T1, Glutathione reductase, mitochondrial (Homo sapiens). Briefly: Ratio of Catalysis constant Michaelis-Menten constant of human glutathione reductase. The essentials: as §1
Test [4] deals with Glutathione reductase (Plasmodium falciparum 3D7) (UniProt O15770). Briefly: Ratio of Catalysis constant Michaelis-Menten constant of Plasmodium falciparum glutathione reductase. An outline of the steps: as §1

Turning to `CC1=C(CCCCC(=O)O)C(=O)c2ccccc2C1=O`, the Cytotoxicity result in the test on MRC5 was “inactive”.
Still for that read-out and setting: to `CC1=C(CCCC(=O)NCCC#N)C(=O)c2ccccc2C1=O` belongs “inactive”.
The same measure, in the same setting: to `CC1=C(CCCCCC(=O)NCCC#N)C(=O)c2ccccc2C1=O` belongs “inactive”; to `CC1=C(CCCCCC(=O)O)C(=O)c2ccccc2C1=O`, “inactive”.
As for `CC1=C(CCCCC(=O)NCCC#N)C(=O)c2ccccc2C1=O`, the Cytotoxicity entry with MRC5 was “inactive”.
The same measure, in the same setting: in the case of `CC1=C(CCCc2nnnn2CCC#N)C(=O)c2ccccc2C1=O` it was “inactive”; in that of `CC1=C(CCCCCc2nnnn2CCC#N)C(=O)c2ccccc2C1=O`, “inactive”.
For `CC1=CC(=O)c2ccccc2C1=O`, the K cat in test [1] and in test [2] was 0.16 s⁻¹ each time. The K cat/Km in test [3] came out at 5330 M⁻¹ s⁻¹; in test [4], 1990 M⁻¹ s⁻¹.
For `CC1=C(CCCCCC(=O)OCCN(C)C)C(=O)c2ccccc2C1=O`, the Cytotoxicity entry in the test with MRC5 is “inactive”.
As to `CC1=C(CCCCc2nnnn2CCC#N)C(=O)c2ccccc2C1=O`, the Cytotoxicity result with MRC5 is “inactive”.
